DNMT1 block = human DNMT1 methyltransferase inhibitors, primary screen, biochemical, molecular beacon, fluorescence, HinP1I cleavage, uHTS; AID 588458, 2011; 0.83% of 360,000 active; inhibition (reported as % activation of signal), % at 10 µM; DNA (cytosine-5)-methyltransferase 1 (Homo sapiens), P26358; in the data active = inhibition above about 50%
SUMO1-SIM PPI = modulators of SUMO1 protein-protein interactions, primary screen, biochemical, uHTS. Small ubiquitin-related modifier 1 (Homo sapiens), P63165. SUMO1 binding to a labelled peptide, TR-FRET, 1 h. inhibition, % at 20 µM. 0.33% of 360,000 active. AID 602429, 2012; in the data active = inhibition above about 37%
Target sequence (P63165 whole entry, looked up): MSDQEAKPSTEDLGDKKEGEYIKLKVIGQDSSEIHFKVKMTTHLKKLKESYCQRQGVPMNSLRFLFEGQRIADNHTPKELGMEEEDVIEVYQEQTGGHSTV
STEP block = STEP phosphatase inhibitors, primary screen, biochemical, fluorescence intensity, uHTS | Tyrosine-protein phosphatase non-receptor type 5 (Homo sapiens), P54829 | recombinant STEP, OMFP fluorogenic substrate | inhibition, % at 20 µM | 0.25% of 360,000 active | AID 588621, 2011;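 active = inhibition at 20 µM, scaled per plate between control wells, above about 37%, limit read from the data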;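 also: 0% = DMSO with enzyme and substrate and 100% = substrate only without enzyme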
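material = STEP tyrosine phosphatase | reagent = fluorogenic phosphatase substrate OMFP at 25 µM final | doses = single compound dose of 20 µM, 1% DMSO final | schedule = 20 min reaction, room temperature, in the dark | measured by = fluorescence, 480/540 nm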
LMPTP inh = LMPTP phosphatase inhibitors, primary screen, biochemical, fluorescence intensity, uHTS | recombinant LMPTP-A, OMFP fluorogenic substrate | Low molecular weight phosphotyrosine protein phosphatase (Homo sapiens), P24666 | AID 651560, 2012 | inhibition, % at 20 µM | 0.22% of 360,000 active;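 active = compounds that cut the enzyme signal by at least half of the control window in the single-dose screen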;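 also: plate controls were DMSO wells with enzyme plus substrate for no effect and substrate without enzyme for full effect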
Target sequence (P24666 whole entry, looked up): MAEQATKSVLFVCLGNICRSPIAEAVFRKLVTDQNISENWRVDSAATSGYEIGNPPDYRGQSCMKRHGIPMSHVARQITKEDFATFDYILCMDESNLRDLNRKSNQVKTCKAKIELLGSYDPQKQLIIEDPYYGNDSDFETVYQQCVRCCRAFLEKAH
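Test system – LMPTP-A enzyme · Amount – LMPTP-A at 0.625 nM final in the reaction · Buffer or medium – Bis-Tris pH 6.0, DTT, detergent · Reagent – OMFP 400 µM · Doses – single 20 µM dose · Schedule – reaction 50 min, room temperature, dark · Detection – fluorescence intensity of OMFP turnover product · Evaluation – percent inhibition versus substrate-only and uninhibited controls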
Scp1 inh = Scp-1 phosphatase inhibitors, primary screen, biochemical, colorimetric, uHTS. Carboxy-terminal domain RNA polymerase II polypeptide A small phosphatase 1 (Homo …. Recombinant Scp1, phosphopeptide, malachite green phosphate absorbance. inhibition, % at 20 µM. 0.88% of 340,000 active. AID 493091, 2011;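 active = inhibition above about 50% at 20 µM, limit read from the data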;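 also: plate controls were DMSO wells with enzyme for no effect and wells lacking enzyme for full effect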
Target sequence (Q9GZU7 76-261 limits assumed): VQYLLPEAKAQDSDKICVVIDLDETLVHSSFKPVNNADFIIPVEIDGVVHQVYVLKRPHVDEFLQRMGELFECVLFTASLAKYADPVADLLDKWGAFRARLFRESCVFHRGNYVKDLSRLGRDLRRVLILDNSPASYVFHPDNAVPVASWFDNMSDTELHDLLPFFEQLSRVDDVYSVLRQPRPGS
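assay system = SCP-1 phosphatase catalytic domain, residues 76-261 | buffer or medium = 50 mM Tris acetate pH 5.5, 0.005% Tween-20, 10 mM MgCl2 | incubation = enzyme reaction 45 min at room temperature, colour 5 min, stabilisation 30 min | signal = Phosphate-binding colour reagent, absorbance read at 630 nm | measure = % inhibition at 20 µM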
Casp6 inh = human caspase-6 inhibitors, primary screen, biochemical, VEID-R110 fluorescence, single point, set 2. 0.53% of 350,000 active. inhibition, % at 12.5 µM. P55212. purified caspase-6, Z-VEID-R110 cleavage fluorescence;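 active = mean inhibition across replicates at least about 35%, with every replicate also reaching that limit, limit read from the data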;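 also: 0% = median of neutral control wells and 100% = no fluorescence left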
Active calls of the source: *; . = not tested or not shown. Compounds with a hit are over-represented: about 1.7% of the library has one in this group of screens.

SMILES	DNMT1 block	SUMO1-SIM PPI	STEP block	LMPTP inh	Scp1 inh	Casp6 inh
O=C(C[C@@H]1C[C@H]2c3cc(NC(=O)Nc4ccc(C(F)(F)F)cc4)ccc3O[C@H]2[C@H](CO)O1)NCc1ccccn1	.	.	.	.	.	-7
COc1ccccc1C(=O)N/C(=C\c1ccc(Br)cc1)C(=O)NCCC(=O)O	1	-2	-1	-1	-7	1
Cc1ccc2c(c1C)-c1c(ccc(C)c1C)C(=O)C2=O	95*	49*	5	8	-16	8
Cc1ccc(C(=O)c2ccccc2C(=O)OCC(=O)NC(=O)NC(C)(C)C)cc1	2	45*	1	-1	0	9
CCn1cc(C(=O)O)c(=O)c2cnc(N3CCN(C(=S)Nc4ccccc4Cl)CC3)nc21	0	8	5	51*	2	0
CC(C)(C)OC(=O)N1CCC(CNC(=O)Nc2ccccc2)CC1	-1	0	-1	-1	1	-6
COc1ccc(CCNC(=O)Cc2cc3c(cc2[N+](=O)[O-])OCO3)cc1OC	-7	-27	-2	-1	5	-3
CCOc1ccc(NC(=S)Nc2ccc(C)c([N+](=O)[O-])c2)cc1	-2	-10	1	0	-13	.
O=C(NCc1ccc(Cl)cc1)C(=O)NCC1OCCN1C(=O)c1cccs1 (stereo unspecified)	-1	-4	0	0	-10	.
O=C(Nc1cc(C(=O)Nc2ccccc2C(=O)O)cc(C(=O)Nc2ccccc2C(=O)O)c1)c1ccccc1	7	42*	18	0	4	3
O=C(O)CCCCCN1C(=O)/C(=C\c2ccc(-c3ccc(Cl)cc3)o2)SC1=S	14	70*	7	79*	89*	15
Cc1ccc2nc(N3C(=O)C(O)=C(C(=O)c4cc5ccccc5o4)C3c3cccs3)sc2c1 (stereo unspecified)	78*	8	12	36	-23	.
CN1CCN(S(=O)(=O)c2ccc(NC(=O)c3ccc([N+](=O)[O-])cc3)cc2)CC1	2	-28	0	0	-10	6
O=C(CSc1nnc(CNC(=O)c2cccc(C(F)(F)F)c2)o1)NCC1CCCO1 (stereo unspecified)	1	2	3	-2	-5	-3
O=C1C=CC(=O)c2c(O)c(CO)c(CO)c(O)c21	114*	118*	94*	93*	85*	99*
Cc1c(C(=O)OCCOC(C)C)[nH]c2c1C(=O)CC(c1ccco1)C2 (stereo unspecified)	32	15	1	59*	49	.
COc1ccc(Cl)cc1C(=O)NCCN(C)C	1	1	-1	-2	-7	.
Cc1n[nH]c(C)c1CCc1nc2c3ccccc3nc(SCC(N)=O)n2n1	-1	5	1	-1	0	.
CC[n+]1cc(-c2ccccc2)nc(N2CCOCC2)n1	6	-25	-2	-1	99*	2
COc1ccc(CN=C(N)N=C(N)N)cc1Cl	-1	3	1	0	-4	56*
CC(C)N=C(Nc1cccnc1)c1ccccc1	-1	-2	-1	-1	-6	39*
O=C(N/N=C/c1c(O)ccc2ccccc12)c1ccc(Br)o1	41	27	77*	64*	99*	-2
O=C(NC(=S)Nc1ccc(-c2ccc(CO)o2)cc1)c1cccs1	77*	22	5	52*	-9	.
Cc1cc(/C=N/NC(N)=S)c(O)c(/C=N/NC(N)=S)c1	53*	-7	-1	1	12	5
Cc1[nH]ccc2cc3nc4ccccc4c3cc12	48	-34	0	86*	.	.
SMILES	DNMT1 block	SUMO1-SIM PPI	STEP block	LMPTP inh	Scp1 inh	Casp6 inh
Cc1oc2c(c1C(=O)O)C(=O)c1ccccc1C2=O	-10	-13	7	-1	-10	58*
O=C(c1ccco1)N(CCC(c1ccccc1)c1ccco1)Cc1ccco1 (stereo unspecified)	100*	14	9	3	74*	.
C[C@H](CO)N1C[C@H](C)[C@@H](CN(C)C(=O)Nc2ccc3c(c2)OCO3)Oc2c(NC(=O)Nc3ccccc3)cccc2C1=O	1	1	-3	-2	-14	2
Cc1ccnc(NS(=O)(=O)c2cc([N+](=O)[O-])ccc2C)c1	1	-11	-1	1	-5	-7
CCC(CN(C)C)Oc1cc(NCc2ccccc2)c2ncn(C(C)C)c2c1 (stereo unspecified)	61*	5	-2	5	2	.
COc1ccc(/C=N/Nc2cc(C)nc3ccc(OC)cc23)c(OC)c1	51*	87*	6	29	-7	24
O=C1c2cc([N+](=O)[O-])cc3cc([N+](=O)[O-])cc(c23)C(=O)N1c1ccccn1	37	12	1	0	22	48*
CC1CCN(C(=O)c2ccc3c(c2NCCO)C(=O)c2ccccc2C3=O)CC1	-6	-27	9	5	-5	.
C(=C\c1ccc(C2[C@H]3CNC[C@@H]2N3Cc2ccccn2)cc1)/c1ccccc1 (stereo partly specified)	.	.	.	.	.	50*
Cc1ccc(C(=O)c2c[nH]c(C(=O)NCCCN3CCOCC3)c2)cc1	0	3	-1	0	-5	-4
Cc1ccc(NC(=O)CN2C(=O)CSC2=O)cc1	0	-3	-1	-2	3	.
Cc1nc(S/C(=C/c2ccc(-c3cc(Cl)ccc3C)o2)C(=O)O)n[nH]1	-2	69*	3	3	17	1
Cc1ccccc1OC1(C)CCN(Cc2ccc(-c3ccccn3)cc2)C1 (stereo unspecified)	5	1	2	2	.	84*
Cn1c(=O)c2c(ncn2CC(=O)OCC(=O)c2ccc(OC(F)F)cc2OC(F)F)n(C)c1=O	0	4	0	0	.	55*
O=C(Nc1cccc(NC(=O)c2cccs2)c1)c1ccc(Br)o1	-1	4	1	0	-6	-2
Cc1ccc(NC(=O)Cn2c(O)c(N=NC(N)=O)c3ccccc32)cc1	1	-29	-3	-1	-8	2
Cc1nn(C)c2nc(-c3cccs3)cc(C(F)(F)F)c12	0	0	1	2	1	1
CC(C)Cn1c(SCC(=O)N2CC(=O)Nc3ccccc32)nc2ccccc21	-3	0	-3	-1	-5	.

Compound activity: PubChem, several laboratories
